# Test results published in ChEMBL document CHEMBL1806410, “Design and synthesis of pyridine-substituted itraconazole analogues with improved antifungal activities, water solubility and bioavailability” (Bioorg Med Chem Lett, 2011).
# How the values were obtained:
# [1] = system: Aspergillus flavus; assay: Antifungal activity against Aspergillus flavus JLC 40437 by broth microdilution method; type: functional
# In short: (§1)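 MICs were determined by broth microdilution following NCCLS guidelines (M38-P for filamentous fungi). The panel covered four yeast species and two Aspergillus species, with two strains per species. Itraconazole served as positive control.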
# [2] = system: Aspergillus fumigatus; assay: Antifungal activity against Aspergillus fumigatus JLC 30883 by broth microdilution method; type: functional; in short: as §1
# [3] = system: Candida albicans; assay: Antifungal activity against Candida albicans JLC 30364 by broth microdilution method; type: functional; in short: as §1
# [4] = system: Salmonella typhimurium; assay: Mutagenic activity in Salmonella Typhimurium assessed as number of revertants colonies after 48 hrs by Ames test; type: toxicity, organism-based; details: salmonella enterica subsp. enterica serovar typhimurium
# In short: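 Plate incorporation protocol without S9 mix. About 10^9 bacterial cells in culture medium were mixed with test compound in DMSO and poured onto hardened agar, in triplicate plates. Plates were incubated at 37 °C for 48 h, then revertant colonies were counted and reported as mean ± standard deviation.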
# [5] = system: Candida parapsilosis; assay: Antifungal activity against Candida parapsilosis JLC 30365 by broth microdilution method; type: functional; details: Lodderomyces parapsilosis; in short: as §1
# [6] = Half life in rat at 2.5 mg/kg, iv administered as single dose; type: ADME, organism-based; set-up: dose 2.5 mg/kg, route intravenous; details: in vivo
# In short: (§2)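 Rats received a single iv dose. Drug levels were measured in plasma. Parameters came from the plasma concentration–time data: AUC over 0–t in ng h/mL, clearance (CL) in L/h/kg, and half-life in h.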
# [7] = Cmax in rat at 10 mg/kg, po administered as single dose; type: ADME, organism-based; set-up: dose 10 mg/kg, route oral; details: in vivo
# In short: (§3)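 Rats received a single dose of compound, either oral (10 mg/kg) or intravenous (10, 5 or 2.5 mg/kg). Plasma levels were followed, and the reported parameters were Cmax, Tmax, AUC0–t, half-life, clearance and bioavailability (F).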
# [8] = Solubility of the compound in water at pH 1.2; type: physicochemical; details: water, read-out: solubility
# [9] = system: Pichia kudriavzevii; assay: Antifungal activity against Candida krusei JLC 30366 by broth microdilution method; type: functional; in short: as §1
# [10] = AUC (0 to t) in rat at 10 mg/kg, po administered as single dose; type: ADME, organism-based; set-up: dose 10 mg/kg, route oral; details: plasma; in short: as §3
# [11] = Tmax in rat at 10 mg/kg, po administered as single dose; type: ADME, organism-based; set-up: dose 10 mg/kg, route oral; details: in vivo; in short: as §3
# [12] = system: Aspergillus fumigatus; assay: Antifungal activity against Aspergillus fumigatus JLC 30506 by broth microdilution method; type: functional; in short: as §1
# [13] = Oral bioavailability in rat at 10 mg/kg, administered as single dose; type: ADME, organism-based; details: in vivo; in short: as §3
# [14] = Acute toxicity in po dosed ICR mouse assessed as mortality after 10 days; type: organism-based; details: in vivo
# In short: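 Single oral dose on day 0 at 100, 144, 207, 299, 430 or 619 mg/kg. Animals were watched continuously for 10 days, recording deaths and signs of toxicity. LD50 was calculated by a modified Kaber method.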
# [15] = system: Candida albicans; assay: Antifungal activity against Candida albicans JLC 31374 by broth microdilution method; type: functional; in short: as §1
# [16] = system: Candida parapsilosis; assay: Antifungal activity against Candida parapsilosis JLC 30275 by broth microdilution method; type: functional; details: Lodderomyces parapsilosis; in short: as §1
# [17] = system: Pichia kudriavzevii; assay: Antifungal activity against Candida krusei JLC 30386 by broth microdilution method; type: functional; in short: as §1
# [18] = Clearance in rat at 2.5 mg/kg, iv administered as single dose; type: ADME, organism-based; set-up: dose 2.5 mg/kg, route intravenous; details: in vivo; in short: as §2
# [19] = Half life in rat at 10 mg/kg, po administered as single dose; type: ADME, organism-based; set-up: dose 10 mg/kg, route oral; details: in vivo; in short: as §3
# [20] = system: Aspergillus flavus; assay: Antifungal activity against Aspergillus flavus JLC 30784 by broth microdilution method; type: functional; in short: as §1
# [21] = system: Cryptococcus neoformans; assay: Antifungal activity against Cryptococcus neoformans JLC 50122 by broth microdilution method; type: functional; in short: as §1
# [22] = system: Cryptococcus neoformans; assay: Antifungal activity against Cryptococcus neoformans JLC 50123 by broth microdilution method; type: functional; in short: as §1
# [23] = AUC (0 to t) in rat at 2.5 mg/kg, iv administered as single dose; type: ADME, organism-based; set-up: dose 2.5 mg/kg, route intravenous; details: plasma; in short: as §2
smiles,measurement,setting,value
CC(C)(CO)Cn1ncn(-c2ccc(N3CCN(c4ccc(OC[C@H]5CO[C@](Cn6cncn6)(c6ccc(F)cc6F)O5)cc4)CC3)cn2)c1=O,MIC,[1],< 0.0156 µg/mL
same,MIC,[2],0.03 µg/mL
same,MIC,[3],0.0156 µg/mL
same,Activity,[4],Non-toxic
same,MIC,[5],< 0.0156 µg/mL
same,half-life,[6],2.3 h
same,Cmax,[7],297 ng/mL
same,solubility,[8],190 µg/mL
same,MIC,[9],< 0.0156 µg/mL
same,AUC(0-t),[10],1900 ng·h/mL
same,Tmax,[11],3 h
same,MIC,[12],0.03 µg/mL
same,bioavailability,[13],42.2%
same,LD50 at 240 h,[14],278 mg/kg
same,MIC,[15],0.0156 µg/mL
same,MIC,[16],< 0.0156 µg/mL
same,MIC,[17],< 0.0156 µg/mL
same,clearance,[18],36.7 mL/min/kg
same,half-life,[19],3.41 h
same,MIC,[20],< 0.0156 µg/mL
same,MIC,[21],< 0.0156 µg/mL
same,MIC,[22],< 0.0156 µg/mL
same,AUC(0-t),[23],1120 ng·h/mL
